Test results taken from ChEMBL document CHEMBL1153083, “Antiprotozoal, anticancer and antimicrobial activities of dihydroartemisinin acetal dimers and monomers” (Bioorg Med Chem, 2009).
The source made the active and inactive calls. No cut-off for these calls is given here.

Key:
Plasmodium falciparum [1] = test: Antiplasmodial activity against Plasmodium falciparum W2 infected in RBCs by parasitic LDH release assay; assay type: functional, organism-based
Method in brief: (§1)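 Infected erythrocytes at 2% parasitemia and 2% hematocrit, in RPMI 1640 with 10% human serum and amikacin 60 μg/mL, were exposed to serial dilutions under N2/O2/CO2 (90:5:5) at 37°C for 72 h. LDH was read with Malstat reagent (30 min), then NBT/PES in the dark (60 min), stopped with 5% acetic acid, at 650 nm. IC50 came from percent growth dose-response curves.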

Cryptococcus neoformans = test: Antifungal activity against Cryptococcus neoformans ATCC 90113 by modified CLSI/NCCLS method; assay type: functional, organism-based
[2] = tested on: Mycobacterium intracellulare; test: Antibacterial activity against Mycobacterium intracellular ATCC 23068 by Franzblau method; assay type: functional, organism-based
Pichia kudriavzevii = test: Antifungal activity against Candida krusei ATCC 6258 by modified CLSI/NCCLS method; assay type: functional, organism-based
Escherichia coli = test: Antibacterial activity against Escherichia coli ATCC 35218 by modified CLSI/NCCLS method; assay type: functional, organism-based
[3] = Selectivity index, ratio of TC50 for african green monkey (Cercopithecus aethiops) Vero cells to IC50 for Plasmodium falciparum W2; assay type: toxicity, cell-based
KB = test: Cytotoxicity against human KB cells after 48 hrs by neutral red assay; assay type: functional, cell-based
Method in brief: (§2)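 Cells seeded at 25,000 per well and incubated 24 h, then exposed to samples for 48 h. Viable cells were counted by neutral red, with DMSO as vehicle control. IC50 or TC50 values were derived from logarithmic plots of growth inhibition versus concentration.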

SK-OV-3 = test: Cytotoxicity against human SKOV3 cells after 48 hrs by neutral red assay; assay type: functional, cell-based; method in brief: as §2
Staphylococcus aureus [4] = test: Antibacterial activity against methicillin-resistant Staphylococcus aureus ATCC 43300 by modified CLSI/NCCLS method; assay type: functional, organism-based
[5] = Toxicity against african green monkey Vero cells; assay type: cell-based; conditions: chlorocebus sabaeus; method in brief: as §2
Staphylococcus aureus [6] = test: Antibacterial activity against Staphylococcus aureus ATCC 29213 by modified CLSI/NCCLS method; assay type: functional, organism-based
BT-549 = test: Cytotoxicity against human BT549 cells after 48 hrs by neutral red assay; assay type: functional, cell-based; method in brief: as §2
[7] = Toxicity against pig LLC-PK11 cells after 48 hrs by neutral red assay; assay type: cell-based, Sus scrofa; conditions: for CC50 at 48 h: LLC-PK11 cells, read-out: TC50; for TC50: llc-pk11, 48 h; method in brief: as §2
Plasmodium falciparum [8] = test: Antiplasmodial activity against Plasmodium falciparum D6 infected in RBCs by parasitic LDH release assay; assay type: functional, organism-based; method in brief: as §1
SK-MEL = test: Cytotoxicity against human SK-MEL cells after 48 hrs by neutral red assay; assay type: functional, cell-based; method in brief: as §2
Candida albicans = test: Antifungal activity against Candida albicans ATCC 90028 by modified CLSI/NCCLS method; assay type: functional, organism-based
[9] = Selectivity index, ratio of TC50 for african green monkey (Cercopithecus aethiops) Vero cells to IC50 for Plasmodium falciparum D6; assay type: toxicity, cell-based
Pseudomonas aeruginosa = test: Antibacterial activity against Pseudomonas aeruginosa ATCC 27853 by modified CLSI/NCCLS method; assay type: functional, organism-based
[10] = (§3) Toxicity against african green monkey Vero cells after 48 hrs by neutral red assay; assay type: cell-based; conditions: chlorocebus sabaeus, Vero cells; read-out: TC50; method in brief: as §2
Aspergillus fumigatus = test: Antifungal activity against Aspergillus fumigatus ATCC 90906 by modified CLSI/NCCLS method; assay type: functional, organism-based
Leishmania donovani = test: Antileishmanial activity against Leishmania donovani promastigotes after 48 hrs by alamar blue assay; assay type: functional, organism-based; conditions: for IC50: read-out: IC50
Nakaseomyces glabratus = test: Antifungal activity against Candida glabrata ATCC 90030 by modified CLSI/NCCLS method; assay type: functional, organism-based; conditions: Nakaseomyces glabratus, ATCC 90030; read-out: IC50
Vero = test: as §3; assay type: cell-based; conditions: chlorocebus sabaeus, vero, 48 h; method in brief: as §2
[11] = Homo sapiens, KB, 48 h, read-out: IC50
[12] = Homo sapiens, BT-549, 48 h, read-out: IC50
[13] = Homo sapiens, SK-MEL, 48 h, read-out: IC50
[14] = Candida albicans, ATCC 90028, read-out: IC50
[15] = Aspergillus fumigatus, ATCC 90906, read-out: IC50

Compound	IC50 (Plasmodium falciparum [1])	IC50 (Cryptococcus neoformans)	IC50 [2]	IC50 (Escherichia coli)	selectivity ratio [3]	IC50 (KB; [11])	IC50 (SK-OV-3; sk-ov-3)	IC50 (Staphylococcus aureus [4])	CC50 [5]	IC50 (BT-549; [12])	CC50 at 48 h [7]	IC50 (Plasmodium falciparum [8])	IC50 (SK-MEL; [13])	IC50 (Candida albicans; [14])	selectivity ratio [9]	CC50 at 48 h [10]	IC90 (Leishmania donovani; Leishmania donovani, 48 h)	IC50 (Leishmania donovani; Leishmania donovani, 48 h)	TC50 (Vero)	IC50 (Pseudomonas aeruginosa)	also measured
C[C@H]1[C@@H](OC[C@@H]2O[C@@H]2CO[C@H]2O[C@@H]3O[C@@]4(C)CC[C@H]5[C@H](C)CC[C@@H]([C@H]2C)[C@@]35OO4)O[C@@H]2O[C@@]3(C)CC[C@H]4[C@H](C)CC[C@@H]1[C@@]24OO3 (relative stereo)	47.1 nM	31.4 µM	Not Active	Not Active	> 159	470 nM	Not Active	Not Active	> 7.47 µM	300 nM	680 nM	45.5 nM	220 nM	> 31400 nM	> 164	> 1570 nM	47.1 µM	3.9 µM			IC50 (Pichia kudriavzevii): Not Active; IC50 (Staphylococcus aureus [6]): Not Active; IC50 (Pseudomonas aeruginosa; Pseudomonas aeruginosa, ATCC 27853, read-out: IC50): > 31.4 µM; IC50 (Aspergillus fumigatus; [15]): > 31.4 µM; IC50 (Nakaseomyces glabratus): > 31.4 µM
COc1cccc2c1C(=O)c1c(O)c3c(c(O)c1C2=O)C[C@@](O)(C(=O)CO)C[C@@H]3O[C@H]1C[C@H](N)[C@H](O)[C@H](C)O1 [DOXORUBICIN]						2040 nM				1960 nM	1290 nM		1730 nM						Non-toxic		IC50 (SK-OV-3; Homo sapiens, SK-OV-3, 48 h, read-out: IC50): 2040 nM
C[C@H]1[C@@H](OC/C=C\CO)O[C@@H]2O[C@@]3(C)CC[C@H]4[C@H](C)CC[C@@H]1[C@@]24OO3	7.6 nM	0.56 µM	Not Active	Not Active	> 1760		Not Active	Not Active	> 13.4 µM			6.2 nM			> 2160			42.3 µM	Not Active	Not Active	IC50 (KB; kb): Not Active; IC50 (BT-549; bt-549): Not Active; TC50 [7]: Not Active; IC50 (SK-MEL; sk-mel): Not Active; IC50 (Candida albicans): Not Active; IC50 (Aspergillus fumigatus): Not Active; IC90 (Leishmania donovani): inactive
C=C[C@@H](CO[C@H]1O[C@@H]2O[C@@]3(C)CC[C@H]4[C@H](C)CC[C@@H]([C@H]1C)[C@@]24OO3)O[C@H]1O[C@@H]2O[C@@]3(C)CC[C@H]4[C@H](C)CC[C@@H]([C@H]1C)[C@@]24OO3	25.8 nM	6.44 µM	Not Active	Not Active	30	270 nM	Not Active	Not Active		2580 nM	> 16100 nM	24.2 nM	12900 nM	1450 nM	32	430 nM	62.8 µM	20.9 µM		Not Active	IC50 (Aspergillus fumigatus; [15]): 16.1 µM
C[C@H]1[C@@H](Oc2cccc(N[C@@H]3[C@H](C)O[C@@H]4O[C@@]5(C)CC[C@H]6[C@H](C)CC[C@@H]3[C@@]46OO5)c2)O[C@@H]2O[C@@]3(C)CC[C@H]4[C@H](C)CC[C@@H]1[C@@]24OO3	5.9 nM	0.16 µM	Not Active		> 1250		Not Active	Not Active	> 7.41 µM			5.8 nM			> 1290		62.3 µM	24.9 µM	Not Active	Not Active	IC50 (Escherichia coli; Escherichia coli, ATCC 35218, read-out: IC50): 8.57 µM; IC50 (KB; kb): Not Active; IC50 (BT-549; bt-549): Not Active; TC50 [7]: Not Active; IC50 (SK-MEL; sk-mel): Not Active; IC50 (Candida albicans): Not Active; IC50 (Aspergillus fumigatus): Not Active
